Experimental data as given in ChEMBL document CHEMBL1671683, “Activity of linezolid in an in vitro pharmacokinetic-pharmacodynamic model using different dosages and Staphylococcus aureus and Enterococcus faecalis strains with and without a hypermutator phenotype” (Antimicrob Agents Chemother, 2010).

How the values were obtained:
Enterococcus faecalis [1] = assay: Bactericidal activity against 1 hr peripheral compartment culture samples of Enterococcus faecalis ATCC 29212 in two-compartment pharmacokinetic/pharmacodynamic model assessed as effect on bacterial count at 200 mg, bid administered as 0.5 hr infusion; assay type: functional
Method in brief: (§1)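 Two-compartment hollow-fibre model in cation-adjusted, protein-free MH broth, 37°C. Linezolid given as simulated 0.5-h infusion twice daily. Inoculum grown 18 h, concentrated 50-fold and placed in the peripheral compartment 3 h before t0. Peripheral samples at set times counted by dilution plating. First 10-fold dilution not plated, limiting detection to 2–3 log10 CFU/ml. Δlog CFU/ml taken from t0 count. Duplicates.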

Staphylococcus aureus [2] = assay: Bactericidal activity against 48 hrs peripheral compartment culture samples of Staphylococcus aureus RN4220 MutS2 in two-compartment pharmacokinetic/pharmacodynamic model assessed as effect on bacterial count at 600 mg, bid administered as 0.5 hr infusion; assay type: functional
Method in brief: (§2)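 An 18-h culture concentrated 50-fold was injected into the peripheral compartment 3 h pre-sampling (~10^8 CFU/ml E. faecalis, 10^9 S. aureus). Counts came from dilution plating (detection limit 2–3 log10 CFU/ml), expressed as Δlog CFU/ml from treatment start. Run in duplicate.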

Enterococcus faecalis [3] = assay: T>MIC in Enterococcus faecalis Ef1497 MutM3 in two-compartment pharmacokinetic/pharmacodynamic model at 600 mg, bid administered as 0.5 hr infusion for 2 days; assay type: functional
Enterococcus faecalis [4] = assay: T>MIC in Enterococcus faecalis ATCC 29212 in two-compartment pharmacokinetic/pharmacodynamic model at 600 mg, bid administered as 0.5 hr infusion for 2 days; assay type: functional
[5] = AUC in two-compartment pharmacokinetic/pharmacodynamic model at 800 mg, bid administered as 0.5 hrs infusion; assay type: ADME; conditions: iv
in vitro = conditions: two-compartment pharmacokinetic/pharmacodynamic model, iv, 800 mg
Enterococcus faecalis [6] = assay: Bactericidal activity against 13 hrs peripheral compartment culture samples of Enterococcus faecalis ATCC 29212 in two-compartment pharmacokinetic/pharmacodynamic model assessed as effect on bacterial count at 200 mg, bid administered as 0.5 hr infusion; assay type: functional; method in brief: as §2
[7] = Mean residence time in two-compartment pharmacokinetic/pharmacodynamic model at 800 mg, bid administered as 0.5 hr infusion over 24 hrs; assay type: ADME, organism-based; conditions: in vivo, iv
Enterococcus faecalis [8] = assay: Bactericidal activity against 12 hrs peripheral compartment culture samples of Enterococcus faecalis Ef1497 in two-compartment pharmacokinetic/pharmacodynamic model assessed as effect on bacterial count at 600 mg, bid administered as 0.5 hr infusion; assay type: functional; method in brief: as §1
Enterococcus faecalis [9] = assay: Bactericidal activity against 0.5 hrs peripheral compartment culture samples of Enterococcus faecalis Ef1497 MutM3 in two-compartment pharmacokinetic/pharmacodynamic model assessed as effect on bacterial count at 600 mg, bid administered as 0.5 hr infusion; assay type: functional; method in brief: as §1
Enterococcus faecalis [10] = assay: Bactericidal activity against 14 hrs peripheral compartment culture samples of Enterococcus faecalis ATCC 29212 in two-compartment pharmacokinetic/pharmacodynamic model assessed as effect on bacterial count at 200 mg, bid administered as 0.5 hr infusion; assay type: functional; method in brief: as §2
Enterococcus faecalis [11] = assay: Bactericidal activity against 12.5 hrs peripheral compartment culture samples of Enterococcus faecalis Ef1497 in two-compartment pharmacokinetic/pharmacodynamic model assessed as effect on bacterial count at 800 mg, bid administered as 0.5 hr infusion; assay type: functional; method in brief: as §2
Staphylococcus aureus [12] = assay: Bactericidal activity against 1 hr peripheral compartment culture samples of Staphylococcus aureus RN4220 MutS2 in two-compartment pharmacokinetic/pharmacodynamic model assessed as effect on bacterial count at 600 mg, bid administered as 0.5 hr infusion; assay type: functional; method in brief: as §1
Enterococcus faecalis [13] = assay: Bactericidal activity against 12 hrs peripheral compartment culture samples of Enterococcus faecalis ATCC 29212 in two-compartment pharmacokinetic/pharmacodynamic model assessed as effect on bacterial count at 200 mg, bid administered as 0.5 hr infusion; assay type: functional; method in brief: as §1
Staphylococcus aureus [14] = assay: Bactericidal activity against 48 hrs peripheral compartment culture samples of Staphylococcus aureus RN4220 in two-compartment pharmacokinetic/pharmacodynamic model assessed as effect on bacterial count at 600 mg, bid administered as 0.5 hr infusion; assay type: functional
Method in brief: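 An 18-h culture was concentrated 50-fold by centrifugation and injected into the peripheral compartment 3 h before first sampling, giving about 10^9 CFU/ml exponential growth. Linezolid was simulated as a 0.5-h infusion every 12 h. Samples taken from 0 to 48 h were counted by dilution plating on MH agar; the first 10-fold dilution was not plated (detection limit 2–3 log10 CFU/ml). Effect was expressed as Δlog CFU/ml from treatment start. Run in duplicate.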

[15] = Residual concentration at the end of the administration interval in two-compartment pharmacokinetic/pharmacodynamic model at 600 mg, bid administered as 0.5 hrs infusion; assay type: ADME; conditions: iv, read-out: Drug uptake
in vivo = conditions: iv, 600 mg
[16] = system: Staphylococcus aureus subsp. aureus RN4220; assay: AUBC (0 to 24 hrs) in Staphylococcus aureus RN4220MutS2 in two-compartment pharmacokinetic/pharmacodynamic model at 600 mg, bid administered as 0.5 hr infusion for 2 days; assay type: functional
Method in brief: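 Hollow-fibre two-compartment model in cation-adjusted, protein-free MH broth at 37°C. Human total-plasma linezolid profile simulated as 0.5-h infusion every 12 h for 48 h. Concentrated 18-h culture injected into the peripheral compartment 3 h before first sample, giving about 10^8 (E. faecalis) or 10^9 (S. aureus) CFU/ml. Viable counts by dilution plating over 0–24 h. Area indices calculated versus growth control curve. Duplicate runs.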

[17] = Total clearance in two-compartment pharmacokinetic/pharmacodynamic model at 200 mg, bid administered as 0.5 hrs infusion; assay type: ADME, organism-based; conditions: iv
[18] = Volume of distribution at steady state in two-compartment pharmacokinetic/pharmacodynamic model at 200 mg, bid administered as 0.5 hrs infusion; assay type: ADME, organism-based; conditions: iv, read-out: Vdss
[19] = Residual concentration at the end of the administration interval in two-compartment pharmacokinetic/pharmacodynamic model at 800 mg, bid administered as 0.5 hrs infusion; assay type: ADME; conditions: iv, read-out: Drug uptake
Enterococcus faecalis [20] = assay: Bactericidal activity against 2 hrs peripheral compartment culture samples of Enterococcus faecalis ATCC 29212 in two-compartment pharmacokinetic/pharmacodynamic model assessed as effect on bacterial count at 200 mg, bid administered as 0.5 hr infusion; assay type: functional; method in brief: as §2
[21] = Apparent volume of distribution in two-compartment pharmacokinetic/pharmacodynamic model bid administered as 0.5 hr infusion over 24 hrs; conditions: in vivo, iv
Staphylococcus aureus [22] = assay: Bactericidal activity against 24 hrs peripheral compartment culture samples of Staphylococcus aureus RN4220 MutS2 in two-compartment pharmacokinetic/pharmacodynamic model assessed as effect on bacterial count at 600 mg, bid administered as 0.5 hr infusion; assay type: functional; method in brief: as §2
Staphylococcus aureus [23] = assay: Bactericidal activity against 13 hrs peripheral compartment culture samples of Staphylococcus aureus RN4220 MutS2 in two-compartment pharmacokinetic/pharmacodynamic model assessed as effect on bacterial count at 600 mg, bid administered as 0.5 hr infusion; assay type: functional; method in brief: as §2
Enterococcus faecalis [24] = assay: Bactericidal activity against 12 hrs peripheral compartment culture samples of Enterococcus faecalis Ef1497 in two-compartment pharmacokinetic/pharmacodynamic model assessed as effect on bacterial count at 800 mg, bid administered as 0.5 hr infusion; assay type: functional; method in brief: as §2

For `CC(=O)NC[C@H]1CN(c2ccc(N3CCOCC3)c(F)c2)C(=O)O1` [LINEZOLID], the log10CFU/ml (Enterococcus faecalis [1]) was 0.14, the log10CFU/ml (Staphylococcus aureus [2]) was 0.74 and the “fT>MIC” value (Enterococcus faecalis [3]) was 0%. The “fT>MIC” value (Enterococcus faecalis [4]) was 69.1%, the AUC at 0.5 h [5] was 38200 ng·h/mL and the half-life at 0.5 h (in vitro) was 5.01 h. It also gave a log10CFU/ml (Enterococcus faecalis [6]) of 0.28, an MRT [7] of 6.81 h and a log10CFU/ml (Enterococcus faecalis [8]) of -0.12. It also gave a log10CFU/ml (Enterococcus faecalis [9]) of -0.01, a log10CFU/ml (Enterococcus faecalis [10]) of 0.55 and a log10CFU/ml (Enterococcus faecalis [11]) of -0.03. It also gave a log10CFU/ml (Staphylococcus aureus [12]) of 0.02, a log10CFU/ml (Enterococcus faecalis [13]) of 0.14 and a log10CFU/ml (Staphylococcus aureus [14]) of 0.32. The concentration at 0.5 h [15] was 1170 ng/mL, the half-life (in vivo) was 6.18 h and the AUBC [16] was 228.8 log10CFU/ml.hr. It also gave a clearance [17] of 248 mL/min, a Vd [18] of 120 L and a concentration at 0.5 h [19] of 1150 ng/mL. It also gave a log10CFU/ml (Enterococcus faecalis [20]) of 0.09, a Vd [21] of 115 L and a log10CFU/ml (Staphylococcus aureus [22]) of 0.52. For the same compound, the log10CFU/ml (Staphylococcus aureus [23]) was -0.81 and the log10CFU/ml (Enterococcus faecalis [24]) was -0.16.
